# Assay results taken from ChEMBL document CHEMBL1144043, “Second-generation aspirin and indomethacin prodrugs possessing an O(2)-(acetoxymethyl)-1-(2-carboxypyrrolidin-1-yl)diazenium-1,2-diolate nitric oxide donor moiety: design, synthesis, biological evaluation, and nitric oxide release studies” (J Med Chem, 2008).
# How the values were obtained:
# [1] = tested on: Rattus norvegicus; test: Toxicity in rat assessed as ulcer index at 0.08 mmol/kg, po after 6 hrs; format: organism-based; details: in vivo
# How it was run: (§1)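 Rats fasted 24 h (water allowed) were dosed orally in 1.7 mL 1% methylcellulose; vehicle controls received the same. Stomachs were removed 6 h later after CO2 euthanasia. Ulcer index is the summed ulcer length (mm) per stomach averaged over n = 4, given as mean ± SEM.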
# [2] = tested on: Rattus norvegicus; test: Analgesic activity against sodium chloride-induced abdominal constriction in rat at 84 umol/kg, po after 30 mins; format: functional, Abdomen
# How it was run: (§2)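 4% NaCl-induced writhing (abdominal constriction) assay in rats after oral dosing; writhing inhibition scored at 30 and 60 min post-dose; reported as % inhibition, mean ± SEM, n = 4.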
# [3] = tested on: Rattus norvegicus; test: Analgesic activity against sodium chloride-induced abdominal constriction in rat at 84 umol/kg, po after 60 mins; format: functional, Abdomen; how it was run: as §2
# [4] = tested on: Rattus norvegicus; test: Antiinflammatory activity against carrageenan-induced foot paw edema in rat; format: functional
# How it was run: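 Carrageenan-induced rat paw edema after oral administration; ED50 taken as the dose lowering the inflammatory response by 50% in the group of animals (n = 4).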
# [5] = tested on: Rattus norvegicus; test: Toxicity in rat assessed as ulcer index at 1.38 mmol/kg, po after 6 hrs; format: organism-based; details: in vivo; how it was run: as §1
# [6] = tested on: Rattus norvegicus; test: Analgesic activity against sodium chloride-induced abdominal constriction in rat at 277 umol/kg, po after 60 mins; format: functional, Abdomen; how it was run: as §2
# [7] = tested on: Rattus norvegicus; test: Analgesic activity against sodium chloride-induced abdominal constriction in rat at 277 umol/kg, po after 30 mins; format: functional, Abdomen; how it was run: as §2
# [8] = tested on: Rattus norvegicus; test: Analgesic activity against sodium chloride-induced abdominal constriction in rat at 68 umol/kg, po after 60 mins; format: functional, Abdomen; how it was run: as §2
# [9] = Effect on nitric oxide release in phosphate-buffered solution in presence of porcine liver esterase by Sievers nitric oxide analyzer; format: functional
# How it was run: (§3)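 Porcine liver esterase (29 units, suspension in 3.2 M ammonium sulfate) in phosphate buffer (3 mL) at pH 8.0, 37 °C; compound injected as a DMSO solution. NO is swept by N2 to a chemiluminescence analyzer and AUC is quantified against a calibration curve. The time to more than 90% of theoretical NO is read graphically from time vs mol NO/min curves.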
# [10] = Effect on nitric oxide release in phosphate-buffered solution at pH 7.4 by Sievers nitric oxide analyzer; format: functional
# How it was run: (§4)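 Compound in DMSO injected into a sealed cell holding deoxygenated 0.1 M phosphate buffer (3 mL, pH 7.4) with 50 µM DTPA at 37 °C. NO is carried by N2 purge to a chemiluminescence analyzer, and AUC is converted with a calibration curve to mol NO/mol compound. The time to about 50% of theoretical NO is read graphically from time vs mol NO/min curves.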
# [11] = tested on: Rattus norvegicus; test: Analgesic activity against sodium chloride-induced abdominal constriction in rat at 68 umol/kg, po after 30 mins; format: functional, Abdomen; how it was run: as §2
# [12] = Effect on nitric oxide release phosphate-buffered solution assessed as time required to detect about 50% of NO/mol of compound by Sievers nitric oxide analyzer; format: functional; how it was run: as §4
# [13] = Effect on nitric oxide release assessed as time required to detect more than 90% of NO/mol of compound by Sievers nitric oxide analyzer; format: functional; how it was run: as §3
# [14] = tested on: Rattus norvegicus; test: Analgesic activity against sodium chloride-induced abdominal constriction in rat at 48 umol/kg, po after 30 mins; format: functional, Abdomen; how it was run: as §2
# [15] = tested on: Rattus norvegicus; test: Analgesic activity against sodium chloride-induced abdominal constriction in rat at 48 umol/kg, po after 60 mins; format: functional, Abdomen; how it was run: as §2
Structure (SMILES),UI [1],ED50 [4],UI [5],Activity [9],Activity [10],TIME [12],TIME [13],other results
COc1ccc2c(c1)c(CC(=O)O)c(C)n2C(=O)c1ccc(Cl)cc1 [INDOMETHACIN],64.5,11.8 µmol/kg,,,,,,Activity [2]: 51.8%; Activity [3]: 67.6%
CC(=O)Oc1ccccc1C(=O)O [ASPIRIN],,710 µmol/kg,51.4,,,,,Activity [6]: 64.3%; Activity [7]: 56.5%
CC(=O)OCO/N=[N+](\[O-])N1CCC[C@H]1C(=O)OCOC(=O)c1ccccc1OC(C)=O,,314 µmol/kg,0.75,1.9,1.1,43 h,0.04 h,Activity [8]: 65.8%; Activity [11]: 24.6%
COc1ccc2c(c1)c(CC(=O)OCOC(=O)[C@@H]1CCCN1/[N+]([O-])=N/OCOC(C)=O)c(C)n2C(=O)c1ccc(Cl)cc1,0,18.5 µmol/kg,,1.8,1.1,45 h,0.0533 h,Activity [14]: 36.3%; Activity [15]: 61.5%
O=C(O)[C@@H]1CCCN1/[N+]([O-])=N/O,,,,,2,,0.0005 h,
